Most compounds without a hit are left out; they make up all but 2.5% or so of the library.
PG9 binder: small molecules binding HIV-1 gp120 antibody PG9. TR-FRET gp120-PG9 antibody binding. inhibition, % at 6.7 µM. 360,000 compounds, 0.43% hits. AID 624416; in the data active = inhibition above about 8.5%
MC4R antag cAMP: blocks human MC4R cAMP signaling. inhibition, % at 6.5 µM. MC4R-expressing cells, MTII-stimulated cAMP, LANCE TR-FRET. AID 540295. 360,000 compounds, 0.48% hits;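 active = inhibition above its plate's cutoff, the mean of tested wells on that plate plus 3 SD, cut at about 29% in these data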
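Assay system: U2OS cells stably expressing human melanocortin 4 receptor (MC4R) / Dosing: 6.5 µM / Timing: compound 30 min, challenge 1 h, detection 1 h / Measured by: Eu-cAMP/anti-cAMP TR-FRET, emission 671 nm / Replicates: singlicate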
NTR1 ag: NTR1 (human) agonism. activation, % at 20 µM. P30989. AID 493036. NTR1-U2OS beta-arrestin-GFP spot imaging, agonist mode. 330,000 compounds, 0.17% hits;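 active = activation at or above 40% of the spot to cytoplasm intensity ratio, with at least 20 cells analyzed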
Target sequence (P30989 whole entry, looked up): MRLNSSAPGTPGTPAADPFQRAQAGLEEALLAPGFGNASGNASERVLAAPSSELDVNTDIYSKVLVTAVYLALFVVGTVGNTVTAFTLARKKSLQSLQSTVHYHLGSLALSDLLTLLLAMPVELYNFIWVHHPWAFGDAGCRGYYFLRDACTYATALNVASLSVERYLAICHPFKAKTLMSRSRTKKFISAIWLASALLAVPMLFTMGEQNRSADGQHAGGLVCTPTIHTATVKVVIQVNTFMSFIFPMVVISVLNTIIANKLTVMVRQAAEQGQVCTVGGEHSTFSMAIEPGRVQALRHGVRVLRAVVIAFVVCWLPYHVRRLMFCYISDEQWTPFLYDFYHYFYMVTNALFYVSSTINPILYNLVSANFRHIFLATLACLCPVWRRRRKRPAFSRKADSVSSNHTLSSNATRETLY
NR1D1 modulator: modulators of human Rev-erb alpha DNA binding; P20393; Rev-erbα–FITC-DNA binding, fluorescence polarization, 90 min; activity, % at 10 µM; 370,000 compounds, 0.79% hits; AID 1259318;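 active = activity above about 14%, limit read from the data; passing the limit was not always enough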
MC4R barr agon: agonists of human melanocortin 4 receptor (MC4R) beta-arrestin | P32245 | 360,000 compounds, 0.98% hits | U2OS MC4R beta-arrestin complementation, luminescence; percent of melanotan II response, DMSO zero | activation, % at 8.9 µM;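 active = activation above a per-plate cutoff, the mean activation of sample wells on that plate plus 3 SD, cut at about 8% in these data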
NTR1 ag conf: confirmation of agonists of human NTR1 | shares compounds with NTR1 ag | NTR1-U2OS beta-arrestin-GFP translocation imaging | activation, % at 20 µM | 480 compounds, 38% hits | AID 504550;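 active = mean activation at 20 µM of at least 40%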
Numbers stand for hits; – = inactive; · = no result given.

SMILES	PG9 binder	MC4R antag cAMP	NTR1 ag	NR1D1 modulator	MC4R barr agon	NTR1 ag conf
COc1cc(C=NN2CCN(C(c3ccccc3)c3ccccc3)CC2)cc(OC)c1OC(C)=O	·	·	·	–	·	·
Cc1c(OCC(=O)Nc2cccnc2)ccc2c3c(c(=O)oc12)CCC3	–	–	–	–	–	·
CCN(CC)c1ccc(NC(=O)CSc2nnc(SCc3ccc(Cl)cc3)s2)cc1	·	·	·	–	·	·
COc1ccc(COc2ccsc2C(=O)Nc2ccc(Cl)cc2)cc1	–	–	–	–	8.7	·
Cc1ccc(N2C(=O)C3CC(c4ccccc4)=C4C5C=CC(C6C(=O)N(c7ccc(C)cc7)C(=O)C56)C4C3C2=O)cc1 (stereo unspecified)	–	–	–	–	8.6	·
C(=N\NC1=Nc2cccc3cccc1c23)/c1ccccn1	–	–	·	–	–	·
N[C@@H](CSCC(=O)O)C(=O)O	·	·	·	–	·	·
COc1ccc(C=C2C=C(C(C)(C)C)C(=O)C(C(C)(C)C)=C2)cc1OC	–	–	41	–	–	–
Cc1cccc(N2CCN(C(=O)C3CCN(c4ncnc5c4nc4n5CCCCC4)CC3)CC2C)c1 (stereo unspecified)	–	–	54.7	–	–	–
O=C(N1CCC(Cc2ccccc2)CC1)n1ncc(C(O)(c2ccccc2)c2ccccc2)n1	·	·	·	–	·	·
COc1ccc(CN2C(=NC(=O)CCc3ccccc3)SC3CS(=O)(=O)CC32)cc1 (stereo unspecified)	–	–	–	–	–	·
N=c1n(Cc2ccc(Cl)cc2)c2ccccc2n1CC(O)COc1ccccc1 (stereo unspecified)	–	–	–	–	12	·
CN(Cc1ccccc1Cl)C(=O)CN1C(=O)C2(OCCCO2)c2ccccc21	·	·	·	–	·	·
CCOC(=O)c1[nH]c(C)c(C(=O)OCC(=O)NC2CCS(=O)(=O)C2)c1C (stereo unspecified)	–	–	–	–	–	·
Cc1onc(-c2ccc(Cl)cc2)c1-c1ccn(S(=O)(=O)c2ccccc2Cl)n1	·	·	·	–	·	·
S=C(N/N=C/c1ccc(Cl)c(Cl)c1)Nc1ccccc1Cl	–	–	–	–	9.3	·
COc1cc(CN(C)C)cc(C=O)c1O	·	–	–	·	–	·
CC(CC(c1ccccc1)c1ccccc1)NC(C)(C)C (stereo unspecified)	·	·	·	–	·	·
CCOC(=O)C1=NOC(C(=O)NCc2ccccc2)(C(=O)c2ccc(OC)cc2)C1 (stereo unspecified)	·	·	·	–	·	·
COc1ccc(C(C(=O)NC2CCCC2)N(C(=O)c2snc(C(N)=O)c2N)c2ccccc2OC)cc1OC (stereo unspecified)	–	–	61	–	–	–
COc1ccc(Nc2nc(N)nc(CCl)n2)cc1	–	–	–	–	17.6	·
CCCCCCOc1ccc(NC(=O)CC2C(=O)N(CC)C(=S)N2Cc2ccco2)cc1 (stereo unspecified)	–	–	40.5	–	–	–
Cc1ccc2c(c1)c1c(n2CC(O)CNC2CCCCC2)CCCC1 (stereo unspecified)	–	–	42.0	–	9.0	52.9
COc1cc(/C=C/C(=O)c2cccc([N+](=O)[O-])c2)cc(OC)c1OC	–	–	–	–	–	·
COc1ccc(/C=C2\CC/C(=C\c3ccc(OC)c(OC)c3)C2=O)cc1OC	–	–	–	–	–	·
SMILES	PG9 binder	MC4R antag cAMP	NTR1 ag	NR1D1 modulator	MC4R barr agon	NTR1 ag conf
COCCCn1c(=NC(=O)c2ccccc2)c(C#N)cc2c(=O)n3cccc(C)c3nc21	–	–	49.5	–	–	–
COc1ccc2nc(C)cc(N/N=C/c3cccc(OC)c3O)c2c1	–	–	41	–	–	·
COc1cc(OC)cc(C(=O)Nc2ccc(NC(=O)c3ccco3)c(Cl)c2)c1	–	–	–	–	–	·
CC(C)n1nnnc1C1(C)CSCC(=O)N1Cc1cccc(F)c1 (stereo unspecified)	·	·	·	–	·	·
COc1cc(C(=O)/C=C/c2cccnc2)c([N+](=O)[O-])cc1OC	–	–	42	–	–	47
COc1ccc(/C(N)=N/OC(=O)c2cccc([N+](=O)[O-])c2C)cc1OC	·	–	–	·	–	·
Cc1ccc(-c2nc(Nc3ccc(O)cc3)c3ccccc3n2)cc1	–	–	42.4	–	–	–
Cc1ccn2c(NCc3ccccc3)c(-c3cccc(SC4CCCCC4)c3)nc2c1	–	–	–	–	–	·
Cc1ccc(S(=O)(=O)NC(C)(C)CN2CCC(Cc3ccccc3)CC2)cc1	–	–	–	–	8.4	·
CC(C)c1nnc(NC(=O)CCC2CCCCC2)s1	–	–	41	–	–	–
COc1cccc(-c2nc(NC3CCCC3)c3ccccc3n2)c1O	–	–	59.6	–	–	–
Cc1ccc2[nH]c3c(N4CCN(Cc5ccccc5)CC4)ncnc3c2c1	–	–	43.3	–	–	–
COCc1c(C(=O)OCC(=O)NCCc2ccc(S(N)(=O)=O)cc2)oc2ccccc12	–	–	–	–	–	·
Cc1cccc2sc(N(CCCN(C)C)C(=O)c3nc4ccccc4s3)nc12	–	–	–	–	–	·
Cc1ccc(N2CCN(C(=O)C3CCCN(c4ncnc5c4nc4n5CCCCC4)C3)CC2)c(C)c1 (stereo unspecified)	–	–	72.7	–	–	–
O=C1c2ccc(Cl)cc2S(=O)(=O)c2cccc(C(=O)N3CCC(Cc4ccccc4)CC3)c21	–	–	52.4	–	–	80.4
O=C(COC(=O)/C=C/C(=O)OCC(=O)NC12CC3CC(CC(C3)C1)C2)NC12CC3CC(CC(C3)C1)C2	–	–	85.1	–	–	40.2
COC(=O)[C@]12C[C@H](CC(=O)N3CCN(C(=O)C4CC4)CC3)C(=O)N(Cc3ccc4c(c3)OCO4)C1=C[C@H](C(C)C)O[C@@H]2C1CC1	·	·	·	–	·	·
CCCCCOc1ccc(Br)cc1CSC(=N)N	–	–	·	–	–	·
Cc1ccc(-c2nc3ccccc3s2)cc1NC(=O)c1ccc2c(c1)OCO2	–	38.0	–	–	–	·
COC(=O)[C@]12C[C@H](CC(=O)NCCC(C)C)C(=O)N(Cc3ccc(Cl)cc3Cl)C1=C[C@H](C1CCCC1)O[C@@H]2C	·	·	·	–	·	·
O=S(=O)(c1ccccc1)N1CCN(S(=O)(=O)c2ccc3c(c2)OCCO3)CC1	·	·	·	–	·	·
O=C(Nc1nc(-c2ccccc2)cs1)c1ccc(N2CCOCC2)c([N+](=O)[O-])c1	·	–	69.8	·	–	–
C[C@H](NC(=O)c1[nH]cnc1C(=O)Nc1ccc(Cl)cc1)c1ccccc1	–	–	51	–	–	–
COC(=O)C[C@H]1CC[C@H]2[C@H](COc3ccc(NS(=O)(=O)c4cccc(F)c4)cc3C(=O)N2C)O1	·	·	·	–	·	·
CC1N=C2c3ccccc3N=C(SCc3cc(=O)n4cc(Cl)ccc4n3)N2C1=O (stereo unspecified)	–	–	52	–	–	–
O=C(/C=C/c1ccccc1)OCC(=O)c1c[nH]c2ccccc12	–	–	–	–	9.3	·
